The target of data set [1] is T1, Sortase A (Staphylococcus aureus, UniProt Q9S446, DELTAN24). Nature of the data set: Inhibition of Staphylococcus aureus SrtA delta N24 mutant expressed in Escherichia coli BL21 (DE3) using Abz-LPATG-Dnp substrate incubated for 20 mins by FRET-based assay. In a few lines: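 His-tagged SrtAΔN24 (1 µM) was preincubated 20 min at rt with compound (0.2–100 µM) in 50 mM Tris-HCl pH 7.5, 150 mM NaCl, 5 mM CaCl2. Abz-LPATG-Dnp was added at 10 µM and fluorescence (ex 309 / em 420 nm) was read each minute for 20 min. IC50 came from a sigmoidal fit. Technical triplicates, three independent experiments.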

The target in data set [2] is T1, Sortase A. Briefly: Inhibition of Staphylococcus aureus SrtA delta N24 mutant expressed in Escherichia coli BL21 (DE3) assessed as reduction in IsdA (64 to 323 residues) transpeptidation incubated for 20 mins by SDS-PAGE analysis. An outline of the steps: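 His-tagged SrtAΔN24 (100 µg) was preincubated 20 min at rt with compound (1–25 µM) in 50 mM Tris-HCl pH 7.5, 150 mM NaCl, 5 mM CaCl2. IsdA64-323 (150 µg) and 3 mM Gly3 were then added for 1.5 hr at 37 °C. […] Three independent experiments.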

Data set [3] concerns Staphylococcus aureus. Briefly: Antibacterial activity against Staphylococcus aureus subsp. aureus str. Newman assessed as reduction in bacterial growth incubated for 24 hrs. The format is functional. In a few lines: (§1)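 Overnight culture diluted 1:1000 in TSB, grown to A600 0.6-0.8, then diluted 1:400 in TSB. Aliquots incubated with the compound at a range of concentrations. A600 read every 1 hr for 24 hr to build growth curves. Technical triplicates per point; three independent experiments.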

Data set [4] in a line: Solubility in PBS in presence of 1% DMSO by LC/MS analysis. It counts as physicochemical. Conditions: PBS with 1% DMSO.
Data set [5] has as its system Sortase A (Staphylococcus aureus), Q9S446 [UNDEFINED MUTATION]. Briefly: Covalent binding affinity to Staphylococcus aureus SrtA delta N24 mutant assessed as induction of m/z shift incubated for 12 hrs by ESI-LC/MS analysis. An outline of the steps:
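His-tagged SrtAΔN24 preincubated 12 hr with or without a 10-fold excess of compound. Diluted in 50% acetonitrile / 0.2% formic acid, run on a C8 column with a 10–90% acetonitrile gradient over 11 min, then ESI-TOF MS. MTSET served as the covalent reference.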

Data set [6] shares this test system. Nature of the data set: Reversible inhibition of Staphylococcus aureus SrtA delta N24 mutant expressed in Escherichia coli BL21 (DE3) assessed as reduction in IsdA (64 to 323 residues) transpeptidation incubated for 20 mins followed by 10 fold compound dilution by SDS-PAGE analysis.
For data set [7] the test system is unchanged. Briefly: Time dependent inhibition of Staphylococcus aureus SrtA delta N24 mutant expressed in Escherichia coli BL21 (DE3) assessed as reduction in IsdA (64 to 323 residues) transpeptidation by SDS-PAGE analysis.
Data set [8] shares this test system. Briefly: Effect on structural folding of Staphylococcus aureus SrtA delta N24 mutant expressed in Escherichia coli BL21 (DE3 assessed as induction of gross structural perturbations by CD spectroscopy. An outline of the steps: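 SrtAΔN24 at 10 µM was incubated with compound dissolved in methanol, and CD spectra were recorded. Two independent experiments.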

Data set [9] shares this test system. Nature of the data set: Inhibition of Staphylococcus aureus SrtA delta N24 mutant expressed in Escherichia coli BL21 (DE3) using Abz-LPATG-Dnp substrate incubated for 20 mins in presence of 0.01% v/v Triton X-100 by FRET-based assay.
For data set [10], the system named is Staphylococcus aureus. Nature of the data set: Antibacterial activity against Staphylococcus aureus subsp. aureus str. Newman assessed as reduction in bacterial growth at 200 uM incubated for 24 hrs. The format is functional, organism-based. In a few lines: as §1
Data set [11] deals with Sortase A (Staphylococcus aureus), Q9S446 [UNDEFINED MUTATION]. Nature of the data set: Inhibition of SrtA delta N24 mutant in Staphylococcus aureus subsp. aureus str. Newman reduction in abundance of anchored SpA by FITC-labeled human IgG fluorescence based assay. In a few lines: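 Newman wild type and ΔsrtA were diluted 1:1000 in TSB and grown at 37 °C with inhibitor until A600 reached 1.0. Cells were PBS-washed, labelled with FITC-human IgG for 30 min at rt, and washed again before fluorescence was read. Triplicate wells, three independent experiments, unpaired two-tailed t-test.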

Data set [12] shares this test system. Briefly: Inhibition of SrtA delta N24 mutant in Staphylococcus aureus subsp. aureus str. Newman reduction in abundance of anchored SpA at 50 to 200 uM by Western blot analysis. In a few lines:
(§2)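 Newman was diluted 1:1000 and grown at 37 °C with inhibitor to A600 3.0. Cells were PBS-washed and digested with lysozyme for 30 min at 37 °C. Protoplasts were removed and the supernatant (cell wall fraction) was separated by SDS-PAGE and immunoblotted for SpA, with ClpP as the loading control. Three independent experiments.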
(In general: In western blotting, separated proteins are transferred to a membrane and probed.)

Data set [13] relates to Staphylococcus aureus. Nature of the data set: Antibiofilm activity against Staphylococcus aureus subsp. aureus str. Newman assessed as reduction in biofilm biomass at 25 to 100 uM incubated for 18 hrs by Crystal violet staining assay. It counts as functional, organism-based. In a few lines:
(§3)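 Overnight culture diluted 1:100 in TSB, plated in quadruplicate with inhibitor, and held static at 37 °C for 18 hr. Wells rinsed with PBS, and the dried, fixed biofilm stained with 0.1% crystal violet for 15 min. Stain dissolved in 30% acetic acid and absorbance read at 595 nm. Three independent experiments.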

In data set [14] the test system is Staphylococcus aureus. Nature of the data set: Antibiofilm activity against Staphylococcus aureus subsp. aureus USA300 assessed as reduction in biofilm formation at 25 to 100 uM incubated for 18 hrs by Crystal violet staining assay. It counts as functional, organism-based. In a few lines:
as §3

For data set [15], the system named is Staphylococcus aureus. Nature of the data set: Effect on cell growth of Staphylococcus aureus subsp. aureus USA300 at 150 ug/ml. It counts as organism-based. An outline of the steps:
as §1

Data set [16] is described as follows: Cmax in mouse at 10 mg/kg, ip administered as single dose. The format is ADME, organism-based. Details: dose 10 mg/kg, route intraperitoneal. Conditions: in vivo.
The subject of data set [17] is Staphylococcus aureus. Nature of the data set: Antibacterial activity against Staphylococcus aureus subsp. aureus USA300 infected in BALB/c mouse model of systemic infection assessed as prolongation of time to death at 40 mg/kg/day, ip for 10 days. It counts as functional, organism-based. An outline of the steps: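 BALB/c females, 6 weeks old, n = 10. USA300 grown 3 hr at 37 °C from a 1:1,000 dilution of overnight culture, washed, suspended in PBS. Compound suspended in ddH2O with 4% Tween 80 and 4% DMSO, given i.p. at 40 mg/kg every 24 hr; saline placebo. Mice challenged periorbitally 4 hr after the first dose. Survival followed over 10 days.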

The test system of data set [18] is Staphylococcus aureus. Briefly: Antibacterial activity against Staphylococcus aureus subsp. aureus USA300 infected in BALB/c mouse model of systemic infection assessed as mouse survival at 40 mg/kg/day, ip for 10 days. It counts as functional. The conditions noted are these: 240 h. An outline of the steps:
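BALB/c females, 6 weeks old, n = 10. Drug suspended in ddH2O with 4% Tween 80 and 4% DMSO, given i.p. at 40 mg/kg every 24 hr. Saline was the placebo. Challenge by periorbital injection of USA300 4 hr after the first dose, about 1 × 10^8 CFU (lethal). Survival was followed for 10 days.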

Data set [19] relates to Sortase A (Staphylococcus aureus), Q9S446 [UNDEFINED MUTATION]. Nature of the data set: Covalent inhibition of Staphylococcus aureus SrtA delta N24 mutant expressed in Escherichia coli BL21 (DE3) assessed as reduction in IsdA (64 to 323 residues) transpeptidation incubated for 20 mins followed by 10 fold compound dilution by SDS-PAGE analysis.
Data set [20] shares this test system. Briefly: Inhibition of SrtA delta N24 mutant in Staphylococcus aureus subsp. aureus str. Newman reduction in abundance of anchored SpA by Western blot analysis. An outline of the steps:
as §2

For data set [21] the test system is unchanged. Briefly: Binding affinity to Staphylococcus aureus SrtA delta N24 mutant expressed in Escherichia coli BL21 (DE3 assessed as attenuation of NMR signals by CPMG-NMR analysis. An outline of the steps:
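NMR titration in 20 mM sodium phosphate pH 7.4, 100 mM NaCl, 2% DMSO, at 25 °C on a 600 MHz spectrometer with a cryoprobe.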

Activity calls are given as the source filed them.

Regarding `O=c1sn(-c2cccc3ccccc23)c(=O)n1Cc1ccccc1` [TIDEGLUSIB], the IC50 (commonly the concentration that gives 50% inhibition) against Sortase A [1] was determined as 600 nM; at Sortase A [2], 5900 nM. Moreover, in the data set with Staphylococcus aureus [3], the MIC (commonly the smallest concentration in the dilution series that meets the test's criterion for growth inhibition) was above 100 µg/mL. In addition, in [4], the solubility (in general, the dissolved amount per volume that the medium holds) turned out to be 11 µg/mL. Besides, the outcome in data set [5] and in [8] was inactive. For the same compound, the inhibition result (in data set [6]; in data set [9]; in the data set with Staphylococcus aureus [10]; in [12]) was “Active” in each case. The TDI result in [7] was “inactive”. The inhibition entry in [11] is “Dose-dependent effect”. For the same compound, the result with Staphylococcus aureus [13], with Staphylococcus aureus [14] and with Staphylococcus aureus [17] was Active. In addition, in the data set with Staphylococcus aureus [15], the Activity entry is “Non-Toxic”. Further, the Cmax (in general, the highest concentration seen after dosing) in data set [16] amounted to 137 ng/mL. Moreover, the survival at 40 mg/kg/day in the data set on Staphylococcus aureus [18] was 40%.

Take `C[N+](C)(C)CCSS(C)(=O)=O`: in data set [5], the Activity worked out at 120 Da. Also, the inhibition entry in [19], in [11] and in data set [20] was “Active” each time.

As for `Cc1noc(C)c1-n1sc(=O)n(Cc2ccccc2)c1=O`, the IC50 on Sortase A [1] was determined as 800 nM; on Sortase A [2], 4600 nM. Also, the MIC in the data set on Staphylococcus aureus [3] was above 100 µg/mL. Besides, the solubility in data set [4] came out at 144 µg/mL. Besides, the outcome in [5] and in data set [8] was inactive. The inhibition result in [6] and in data set [9] was “Active” throughout. Moreover, in data set [7], the TDI entry is “inactive”. Besides, in data set [21], the Activity entry is “Dose-dependent effect”. Besides, the inhibition result in data set [11] was “Dose-dependent effect”. The outcome in the data set with Staphylococcus aureus [13] was Active.
